A selection: hits, their analogues and other compounds. The true share with any hit is near 1.4%.
NR2E3 ag-1 – NR2E3 (human) agonism; inhibition of corepressor binding, % at 4.78 µM; GST-NR2E3/biotin-RetCOR TR-FRET, 1536-well; hit rate 0.12% among 320,000;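 active = percent inhibition above the cutoff of mean plus 3 SD of all tested compounds, set per screening campaign, cut at about 20% in these data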;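 note: 0% = DMSO wells and 100% = biotin wells as full block of FRET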
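System: GST-tagged NR2E3 plus biotinylated RetCOR corepressor; Buffer or medium: pH 7.5 Tris-based buffer; Probe or stimulus: RetCOR corepressor, biotinylated, 7 nM; Doses: compound at 4.8 µM, single dose; Schedule: 5 h incubation at 4 °C; Technique: time-resolved FRET; Evaluation: percent inhibition of TR-FRET ratio; Replication: one well per compound, singlicate testing.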
NR2E3 ag-2 – human photoreceptor-specific nuclear receptor agonism. Q9Y5X4. CHO-S Gal4-NCOR/VP16-NR2E3 two-hybrid, luciferase. inhibition of corepressor binding, % at 3.98 µM. hit rate 0.35% among 360,000;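 active = inhibition above the mean of all tested compounds plus 3 SD, cut at about 70% in these data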;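 note: 0% = DMSO with NR2E3 transfected cells and 100% = cells lacking NR2E3 construct; higher means lower luciferase signal from less NR2E3 corepressor binding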
NR1D1 modulator – Rev-erb alpha (human) modulation; P20393; Rev-erbα–FITC-DNA binding, fluorescence polarization, 90 min; activity, % at 10 µM; hit rate 0.79% among 370,000;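 active = activity above about 14%, limit read from the data; passing the limit was not always enough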;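 note: 0% = DMSO wells with 35 nM protein and 100% = DMSO wells with 750 nM protein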
Target sequence (P20393 whole entry, looked up): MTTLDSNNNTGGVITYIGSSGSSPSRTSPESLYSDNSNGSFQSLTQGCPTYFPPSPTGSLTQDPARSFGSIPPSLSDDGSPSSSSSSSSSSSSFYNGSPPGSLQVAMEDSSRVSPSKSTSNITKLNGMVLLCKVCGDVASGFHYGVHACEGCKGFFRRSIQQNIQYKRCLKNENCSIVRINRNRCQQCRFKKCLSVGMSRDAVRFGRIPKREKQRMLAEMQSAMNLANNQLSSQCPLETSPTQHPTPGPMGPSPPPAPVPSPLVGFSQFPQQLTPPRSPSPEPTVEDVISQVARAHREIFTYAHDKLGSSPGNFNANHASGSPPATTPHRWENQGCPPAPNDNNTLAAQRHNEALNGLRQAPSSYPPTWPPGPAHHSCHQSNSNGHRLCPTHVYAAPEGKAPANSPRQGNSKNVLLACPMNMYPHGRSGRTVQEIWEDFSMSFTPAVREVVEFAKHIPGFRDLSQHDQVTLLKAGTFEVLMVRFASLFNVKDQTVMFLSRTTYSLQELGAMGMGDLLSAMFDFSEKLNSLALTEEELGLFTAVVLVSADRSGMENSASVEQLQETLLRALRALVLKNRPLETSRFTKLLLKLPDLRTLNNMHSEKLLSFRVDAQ
PG9 binder – small molecules binding HIV-1 gp120 antibody PG9; TR-FRET gp120-PG9 antibody binding; inhibition, % at 6.7 µM; hit rate 0.43% among 360,000; AID 624416; in the data active = inhibition above about 8.5%
PG9 binder conf – PG9 antibody binding, confirmed; shares compounds with PG9 binder; TR-FRET PG9 antibody binding, biochemical; inhibition, % at 6.7 µM; hit rate 90% among 1,500; AID 651571; in the data active = inhibition above about 9%
PGV04 Ab binding – counter-screen for PG9 binders: binding control antibody PGV04; shares compounds with PG9 binder; hit rate 95% among 1,500; inhibition, % at 6.7 µM; TR-FRET PGV04 antibody-gp120 binding, biochemical; in the data active = inhibition above about 9.5%
PG9 bind DR – PG9 antibody binding, dose response. 95 tested, under 10 active. shares compounds with PG9 binder. IC50, µM. TR-FRET PG9 antibody-gp120 binding inhibition; in the data active = IC50 below about 10 µM
PGV04 DR counter – binds control antibody PGV04 in PG9 counter-screen; TR-FRET binding to control antibody PGV04; shares compounds with PG9 binder; AID 651937; IC50, µM; hit rate 20% among 95
PG126 DR counter – binds control antibody PG126 in PG9 counter-screen; TR-FRET binding to antibody PG126, counterscreen; shares compounds with PG9 binder; AID 651939; hit rate 20% among 95; IC50, µM
* hit, by the source's call; . = no result shown. Cut-off read from the data, not from the text of the source, unless noted: active = IC50 below about 9 µM; inactive = the rest.

SMILES | NR2E3 ag-1 | NR2E3 ag-2 | NR1D1 modulator | PG9 binder | PG9 binder conf | PGV04 Ab binding | others
COc1ccc(/C=N\NC(=S)SCN2C(=O)C3CCC(C)(C2=O)C3(C)C)cc1 (stereo not drawn) | 0 | -7 | 1 | -1 | . | .
Cn1ncc(Cl)c1C(=O)Nc1sc2c(c1C(N)=O)CCC2 | -7 | 17 | 10 | 8.7* | 12* | 29*
Cc1cc2c(cc1CC(=O)c1sccc1S(=O)(=O)Nc1onc(C)c1Cl)OCO2 | . | . | -8 | . | . | .
COCCCn1cc(CN2CC=CS2(=O)=O)nn1 | . | . | 2 | . | . | .
CC(C)Oc1ccc(C2C(C(=O)c3ccco3)=C(O)C(=O)N2Cc2cccnc2)cc1 (stereo not drawn) | 4 | -41 | 5 | 9.3* | 15* | 19*
O=C(CCc1nc2sc3c(c2c(=O)[nH]1)CCCC3)NCCOc1ccccc1 | -2 | -27 | -4 | 24* | 24* | 47*
CC(=O)[C@H]1CCC2C3CCC4=CC(=O)CC[C@]4(C)C3CC[C@@]21C (stereo partly drawn) | . | . | -2 | . | . | .
COc1cc(C(=O)N(Cc2ccco2)Cc2cc3ccccc3[nH]c2=O)cc(OC)c1OC | 0 | 11 | -4 | -2 | . | .
COc1ccc(Cn2ccc3ccc(-c4ccc5ccn(Cc6ccccc6F)c5c4)cc32)cc1 | . | . | 2 | . | . | .
Cc1ccc(C2C(C#N)=C(N)SC(N)=C2C#N)cc1 | . | -3 | 1 | 13* | 7 | 8
CC(=O)c1ccc(NC(=O)COc2ccccc2C(=O)Nc2ccc(C)cn2)cc1 | -1 | 3 | 13 | 26* | 28* | 42*
O=C(c1cc2nc(-c3ccco3)cc(C(F)(F)F)n2n1)N1CCCCCC1 | -1 | 21 | -9 | -1 | . | .
O=c1cc(CSc2ccc(Cl)cc2)nc(-c2ccccc2)[nH]1 | -3 | -3 | -2 | -2 | . | .
CCOc1cccc(-c2nn3c(-c4ccco4)nnc3s2)c1 | 6 | -23 | 0 | 12* | 39* | 29* | PG9 bind DR=>67;PGV04 DR counter=>67;PG126 DR counter=>67
Cc1ccc(S(=O)(=O)n2ccc(-c3c(-c4ccccc4)noc3C)n2)cc1 | . | . | 4 | . | . | .
Cc1nc2ccc(F)cc2cc1C(=O)Nc1ccc(Cl)c(Cl)c1 | 4 | 7 | 12 | 22* | 24* | 32*
CN1c2ccccc2Sc2ccc(CC(=O)O)cc21 | . | . | 0 | . | . | .
Cc1ccc(C)c(NC(=S)N2CCN(c3cccc(C(F)(F)F)c3)CC2)c1 | 2 | 7 | 2 | -3 | . | .
CCCCn1c(NC(=O)c2ccco2)c(S(=O)(=O)c2ccc(C)cc2)c2nc3ccccc3nc21 | . | -18 | -5 | 18* | 21* | 25*
CSc1nc(N)nc(SCC(=O)c2ccccc2)c1C#N | 4 | -65 | 12 | 5 | . | .
CC1(C)Cc2nc3sc4c(SCC(=O)NCc5ccccc5)ncnc4c3cc2CO1 | 11 | -151 | -3 | 48* | 86* | 88*
CNC(=O)c1ccc(NC(=O)C2CCN(c3ncnc4sc(C)c(C)c34)CC2)cc1 | -2 | -23 | -5 | 18* | 14* | 18*
Cc1cccc(NC(=O)CNC(=O)CCc2nc3sc4c(c3c(=O)[nH]2)CCCC4)c1C | 2 | -5 | -16 | 22* | 21* | 40*
Cc1cc(N2C(=O)C(O)=C(C(=O)c3ccc(C)o3)C2c2cccs2)no1 (stereo not drawn) | 18 | 35 | 2 | 9.6* | 17* | 25*
COc1ccc(C(=O)CSc2nc(N)nc(SC)c2C#N)cc1 | 3 | -4 | 8 | 21* | 23* | 28*
SMILES | NR2E3 ag-1 | NR2E3 ag-2 | NR1D1 modulator | PG9 binder | PG9 binder conf | PGV04 Ab binding | others
Cn1c(C(=O)OCC(=O)NCc2cccs2)cc2sccc21 | 0 | 2 | 7 | 9.6* | 17* | 27*
Cc1cc(C(=O)COc2cccnc2[N+](=O)[O-])c(C)n1Cc1ccco1 | 0 | 29 | -14 | 0 | . | .
Cn1nc(C(C)(C)C)cc1NC(=O)C1(C)CCN1C(=O)CCc1ccccc1 (stereo not drawn) | . | -23 | -3 | 0 | . | .
Oc1c(Br)cc(Br)cc1/C=N/NC(=S)N[C@H]1CC2C=CC1C2 (stereo partly drawn) | 5 | 47 | -4 | -1 | . | .
N#C/C(=C(/O)COC(=O)COc1cccc(Br)c1)c1nc2ccccc2[nH]1 | 1 | -15 | 7 | 12* | 19* | 31*
COC(=O)[C@]12C[C@H](CC(=O)N3CCC(c4ccccc4)CC3)C(=O)N(Cc3ccco3)C1=C[C@H](C(C)C)O[C@@H]2C1CC1 | . | . | 7 | . | . | .
C[C@@H]1OC(C2CCCCC2)N(C)[C@H]2C[C@H]3c4[nH]c5c(-c6ccc7c(c6)OCO7)cccc5c4CCN3C[C@@H]12 (stereo partly drawn) | . | . | 5 | . | . | .
COc1ccc(N2CCN(C(=O)NC(=O)c3ccccc3)CC2)cc1 | -4 | 9 | 6 | -2 | . | .
COc1ccc(Sc2cccc3c2S(=O)(=O)N([C@H](C)c2ccccc2)C[C@@H](COCc2ccccc2)O3)cc1OC | . | . | -6 | 0 | . | .
Cc1cc(C(=O)CSc2nc(N)cc(=O)[nH]2)c(C)n1CC1CCCO1 (stereo not drawn) | . | -41 | -14 | -1 | . | .
CCOC(=O)Cc1csc(NC(=O)c2ccc(S(=O)(=O)N(CCOC)CCOC)cc2)n1 | -1 | -2 | -2 | -1 | . | .
O=C(/C=C/Nc1ccccc1)C(F)(F)F | -1 | -7 | 3 | 9.3* | 4 | 7
Cc1ccc(C(=O)CSc2nc(C)cc(SCc3nnc(-c4ccccc4)o3)n2)cc1 | 2 | -15 | 2 | 9.4* | 15* | 22*
O=c1oc(-c2cccs2)nc2c1cnn2-c1ccccc1 | 1 | 10 | 2 | 9.5* | 13* | 18*
COc1cccc(Nc2nc3cc(OC)ccc3cc2C#N)c1 | 4 | -15 | 24 | 13* | 24* | 25*
OC[C@H]1O[C@@H](Oc2ccc3cc(Br)ccc3c2)[C@H](O)[C@@H](O)[C@H]1O | 9 | 16 | -2 | 11* | 17* | 24*
O=C(Cn1cnc2ccccc2c1=O)Nc1nc2ccccc2s1 | 5 | 14 | 3 | 18* | 21* | 28*
CC(CCN1CCC(C(O)(c2ccccc2)c2ccccc2)CC1)Oc1ccc(C#N)cc1F (stereo not drawn) | . | . | -1 | . | . | .
O=C(c1ccc([N+](=O)[O-])o1)N1CCN(c2nc3c(Cl)cccc3s2)CC1 | 2 | -18 | 1 | -1 | . | .
COc1ccc(C)cc1NC(=O)COC(=O)c1ccc2c(c1)OCO2 | -1 | 9 | 8 | 24* | 24* | 28*
CC(C)[C@H](NC(=O)Cc1ccccc1)C(=O)OCc1cc(=O)n2c(n1)sc1ccccc12 | 5 | 15 | -9 | 9.6* | 17* | 21*
